Source: ChEMBL document CHEMBL1141783, “Neuroprotective and antioxidant activity of compounds from the aerial parts of Dioscorea opposita” (2005)

Key:
Brain [1] = test: Antioxidant activity in rat brain assessed as malondialdehyde level at 3.70 uM by thiobarbituric acid method; assay type: functional
How it was run: (§1)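 Rat brain MDA was measured by the thiobarbituric acid method, following a previously published protocol. Each compound was tested at three final concentrations. Freshly prepared vitamin C served as the positive control.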

[2] = Neuroprotective activity in Swiss-Webster mouse neocortical cells with oxygen and glucose deprivation assessed as decrease in lactic dehydrogenase leakage at 37 uM; assay type: functional; parameters: scale not given: the % may be the effect or the level left
How it was run: (§2)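 Cultured neocortical cells were exposed to OGD with compound at one of three final concentrations; controls received the same volume of glucose-free Earle's buffer instead. For OGD, the chamber was flushed with 95% N2/5% CO2 for 10 min, sealed, and kept at 37 °C for 25 min, followed by 30 min under normal conditions. The treatment was repeated twice, and cells were held 6 h at 37 °C after the last one. LDH was measured in medium and in freeze-thaw lysate. Leakage = extracellular/(extracellular+intracellular) ×100%.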

Plasma [3] = test: Antioxidant activity in New Zealand White rabbit plasma assessed as increase in conjugated diene formation at 37 uM by thiobarbituric acid method; assay type: functional, Oryctolagus cuniculus
How it was run: (§3)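 LDL was isolated from New Zealand White rabbit plasma, and its susceptibility to oxidation was measured by a previously published method. Each compound was tested at three final concentrations. Freshly prepared vitamin C served as the positive control.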

[4] = Neuroprotective activity in Swiss-Webster mouse neocortical cells with oxygen and glucose deprivation assessed as decrease in lactic dehydrogenase leakage at 370 uM; assay type: functional; parameters: scale not given: the % may be the effect or the level left; how it was run: as §2
Brain [5] = test: Antioxidant activity in rat brain assessed as malondialdehyde level at 370 uM by thiobarbituric acid method; assay type: functional; how it was run: as §1
Plasma [6] = test: Antioxidant activity in New Zealand White rabbit plasma assessed as increase in conjugated diene formation at 370 uM by thiobarbituric acid method; assay type: functional, Oryctolagus cuniculus; how it was run: as §3
[7] = Neuroprotective activity in Swiss-Webster mouse neocortical cells with oxygen and glucose deprivation assessed as decrease in lactic dehydrogenase leakage at 3.70 uM; assay type: functional; parameters: scale not given: the % may be the effect or the level left; how it was run: as §2
Plasma [8] = test: Antioxidant activity in New Zealand White rabbit plasma assessed as increase in conjugated diene formation at 3.70 uM by thiobarbituric acid method; assay type: functional, Oryctolagus cuniculus; how it was run: as §3
Brain [9] = test: Antioxidant activity in rat brain assessed as malondialdehyde level at 37 uM by thiobarbituric acid method; assay type: functional; how it was run: as §1
[10] = Neuroprotective activity in Swiss-Webster mouse neocortical cells with oxygen and glucose deprivation assessed as decrease in lactic dehydrogenase leakage at 217 uM; assay type: functional; parameters: scale not given: the % may be the effect or the level left; how it was run: as §2
Brain [11] = test: Antioxidant activity in rat brain assessed as malondialdehyde level at 2.17 uM by thiobarbituric acid method; assay type: functional; how it was run: as §1
Plasma [12] = test: Antioxidant activity in New Zealand White rabbit plasma assessed as increase in conjugated diene formation at 21.7 uM by thiobarbituric acid method; assay type: functional, Oryctolagus cuniculus; how it was run: as §3
Brain [13] = test: Antioxidant activity in rat brain assessed as malondialdehyde level at 21.7 uM by thiobarbituric acid method; assay type: functional; how it was run: as §1
[14] = Neuroprotective activity in Swiss-Webster mouse neocortical cells with oxygen and glucose deprivation assessed as decrease in lactic dehydrogenase leakage at 21.7 uM; assay type: functional; parameters: scale not given: the % may be the effect or the level left; how it was run: as §2
Plasma [15] = test: Antioxidant activity in New Zealand White rabbit plasma assessed as increase in conjugated diene formation at 217 uM by thiobarbituric acid method; assay type: functional, Oryctolagus cuniculus; how it was run: as §3
Plasma [16] = test: Antioxidant activity in New Zealand White rabbit plasma assessed as increase in conjugated diene formation at 2.17 uM by thiobarbituric acid method; assay type: functional, Oryctolagus cuniculus; how it was run: as §3
[17] = Neuroprotective activity in Swiss-Webster mouse neocortical cells with oxygen and glucose deprivation assessed as decrease in lactic dehydrogenase leakage at 2.17 uM; assay type: functional; parameters: scale not given: the % may be the effect or the level left; how it was run: as §2
Brain [18] = test: Antioxidant activity in rat brain assessed as malondialdehyde level at 217 uM by thiobarbituric acid method; assay type: functional; how it was run: as §1
Brain [19] = test: Antioxidant activity in rat brain assessed as malondialdehyde level at 568 uM by thiobarbituric acid method; assay type: functional; how it was run: as §1
Plasma [20] = test: Antioxidant activity in New Zealand White rabbit plasma assessed as increase in conjugated diene formation at 568 uM by thiobarbituric acid method; assay type: functional, Oryctolagus cuniculus; how it was run: as §3

Question: Which results are given for `COC1=CC(=O)c2c(ccc3cc(O)c(O)cc23)C1=O`?
Answer: Activity (Brain [1]): 1.52 nmol/mg protein; Activity [2]: 41.09%; Activity (Plasma [3]): 112.97%; Activity [4]: 36.58%; Activity (Brain [5]): 1.23 nmol/mg protein; Activity (Plasma [6]): 95.09%; Activity [7]: 38.3%; Activity (Plasma [8]): 67.46%; Activity (Brain [9]): 1.43 nmol/mg protein

Question: With `COc1cc(-c2cc(=O)c3c(O)cc(O)cc3o2)ccc1O[C@@H]1O[C@H](CO)[C@@H](O)[C@H](O)[C@H]1O` as the molecule, how does the Activity [10] read?
Answer: 21.14%

Question: And the Activity (Brain [11])?
Answer: 1.46 nmol/mg protein

Question: And the Activity (Plasma [12])?
Answer: 30.16%

Question: And the Activity (Brain [13])?
Answer: 1.43 nmol/mg protein

Question: And the Activity [14]?
Answer: 22.74%

Question: And the Activity (Plasma [15])?
Answer: 0.32%

Question: What about the Activity (Plasma [16]) of the same molecule?
Answer: 51.62%

Question: What about the Activity [17] of the same molecule?
Answer: 25.52%

Question: What about the Activity (Brain [18]) of the same molecule?
Answer: 1.16 nmol/mg protein

Question: For `COc1cc(-c2cc(=O)c3c(O)cc(O[C@@H]4O[C@H](CO)[C@@H](O)[C@H](O)[C@H]4O)cc3o2)ccc1O`, which Activity [10] is on record?
Answer: 21.99%

Question: And the Activity (Brain [11])?
Answer: 1.37 nmol/mg protein

Question: What about the Activity (Plasma [12]) of the same molecule?
Answer: 66.21%

Question: And the Activity (Brain [13])?
Answer: 1.19 nmol/mg protein

Question: And the Activity [14]?
Answer: 22.51%

Question: And the Activity (Plasma [15])?
Answer: 11.52%

Question: And the Activity (Plasma [16])?
Answer: 62.24%

Question: And the Activity [17]?
Answer: 27.35%

Question: And the Activity (Brain [18])?
Answer: 0.95 nmol/mg protein

Question: Which results are given for `O=C1O[C@H]([C@@H](O)CO)C(O)=C1O` [ASCORBIC ACID]?
Answer: Activity (Brain [19]): 1.35 nmol/mg; Activity (Plasma [20]): 0.17%
